Test results published in ChEMBL document CHEMBL1122758, “Studies of the mode of action of antitumor triazenes and triazines. 6. 1-Aryl-3-(hydroxymethyl)-3-methyltriazenes: synthesis, chemistry, and antitumor properties” (J Med Chem, 1984).

What was measured:
Mus musculus [1] = assay: Compound was evaluated in vivo for antitumor activity against TLX5S Lymphoma implanted mice and percentage increase in life span (%ILS(T/C)) was reported at a optimal dose of 20 mg/Kg; type: functional
[2] = In vitro biological stability and half-life was measured in phosphate buffer at a pH of 7.4 at 37 degree Centigrade; type: physicochemical; conditions: pH 7.4
In short: (§1)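 Decomposition was tracked by UV spectroscopy as the fall in absorbance over time at the compound's λmax. Half-life came from the slope of a log plot of extent of decomposition against time, assuming first-order kinetics. Line 4 used Earl's buffer (NaCl, NaHCO3, glucose, KCl, NaH2PO4, HCl to pH 7.4). Lines 5-11 used Sorensen's phosphate buffer, with KH2PO4 and Na2HPO4 mixed to the stated pH.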

[3] = In vitro biological stability and half-life was measured by HPLC in Earl's buffer at a pH of 7.4 at 37 degree Centigrade; type: physicochemical; conditions: pH 7.4
In short: (§2)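 Triazene incubated at 100 µg mL-1 in closed containers at 37 °C in pH 7.4 buffer: Earl's (NaCl, NaHCO3, glucose, KCl, NaH2PO4, HCl-adjusted) for line 1; 0.01 M Tris, HCl-adjusted, for line 2; Sorensen's KH2PO4/Na2HPO4 phosphate for line 3. Remaining triazene was followed by HPLC with 30% aqueous acetonitrile plus 0.1% diethylamine at 2 mL/min, and UV detection at the compound's λmax.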

Mus musculus [4] = assay: Compound was evaluated in vivo for antitumor activity against TLX5R Lymphoma implanted mice and percentage increase in life span (%ILS(T/C)) was reported at a optimal dose of 20 mg/Kg five times daily.; type: functional
[5] = In vitro biological stability and half-life was measured in phosphate buffer at a pH of 7.5 at 25 degree Centigrade; type: physicochemical; conditions: pH 7.5; in short: as §1
[6] = In vitro biological stability and half-life was measured in phosphate buffer at a pH 7.5 of at 25 degree Centigrade; type: physicochemical; in short: as §1
Mus musculus [7] = assay: Compound was evaluated in vivo for antitumor activity against TLX5R Lymphoma implanted mice and percentage increase in life span (%ILS(T/C)) was reported at a optimal dose of 5 mg/Kg five times daily
[8] = In vitro biological stability and half-life was measured in Earl's buffer at a pH 7.4 of at 37 degree Centigrade; type: physicochemical; in short: as §1
[9] = In vitro biological stability and half-life was measured by HPLC in phosphate buffer at a pH of 7.4 at 37 degree Centigrade; type: physicochemical; conditions: pH 7.4; in short: as §2
[10] = In vitro biological stability and half-life was measured by HPLC in TRIS buffer at a pH of 7.4 at 37 degree Centigrade; type: physicochemical; conditions: pH 7.4; in short: as §2
[11] = In vitro biological stability and half-life was measured in phosphate buffer at a pH of 2.5 at 37 degree Centigrade; type: physicochemical; conditions: pH 2.5; in short: as §1
[12] = In vitro biological stability and half-life was measured in phosphate buffer at a pH of 4.5 at 37 degree Centigrade; type: physicochemical; conditions: pH 4.5; in short: as §1
[13] = In vitro biological stability and half-life was measured in phosphate buffer at a pH of 5.2 at 37 degree Centigrade; type: physicochemical; conditions: pH 5.2; in short: as §1
[14] = In vitro biological stability and half-life was measured in phosphate buffer at a pH of 3.5 at 37 degree Centigrade; type: physicochemical; conditions: pH 3.5; in short: as §1

CC(=O)c1ccc(/N=N/N(C)CO)cc1
ILS (T/C) (Mus musculus [1]): 72% | half-life [2]: 14.5 min

CN(CO)/N=N/c1ccc(C#N)cc1
ILS (T/C) (Mus musculus [1]): 54%

CN(CO)/N=N/c1ccc(C(N)=O)cc1
ILS (T/C) (Mus musculus [1]): 62%

CCN=NNc1ccc(C(C)=O)cc1
half-life [3]: 15.1 min

C/N=N/Nc1ccccc1
half-life [2]: 3.5 min

CN/N=N/c1ccc(C(=O)OC)cc1
ILS (T/C) (Mus musculus [1]): 87% | half-life [2]: 12.1 min | ILS (T/C) (Mus musculus [4]): 4% | half-life [5]: 35 min

CCN(CO)N=Nc1ccc(C(=O)OC)cc1
half-life [6]: 7 min

COC(=O)c1ccc(/N=N/N(C)CO)cc1
ILS (T/C) (Mus musculus [1]): 120% | half-life [2]: 12.6 min | ILS (T/C) (Mus musculus [7]): 0% | half-life [5]: 22 min

CN=NNc1ccc(C#N)cc1
half-life [8]: 99 min

CCN(CO)/N=N/c1ccc(C#N)cc1
ILS (T/C) (Mus musculus [1]): 0%

CN=NNc1ccc(C(C)=O)cc1
half-life [2]: 13.8 min | half-life [3]: 66.6 min | half-life [9]: 15.1 min | half-life [10]: 36.2 min

CCN=NNc1ccc(C(=O)OC)cc1
half-life [6]: 9 min

CCN=NNc1ccc(C#N)cc1
half-life [8]: 18.3 min

CC(=O)c1ccc(/N=N/N(C)C)cc1
half-life [11]: 1.23 min | ILS (T/C) (Mus musculus [1]): 65% | half-life [2]: > 1440 min | ILS (T/C) (Mus musculus [4]): 0% | half-life [12]: 108 min | half-life [13]: > 1440 min | half-life [14]: 11.8 min

COC(=O)c1ccc(/N=N/N(C)COC(=O)c2ccccc2)cc1
ILS (T/C) (Mus musculus [1]): 31% | half-life [5]: 26.5 min

COC(=O)c1ccc(/N=N/N(C)C)cc1
ILS (T/C) (Mus musculus [1]): 58% | ILS (T/C) (Mus musculus [4]): 0% | half-life [5]: > 1440 min
